MC4R antag cAMP = MC4R antagonists of cAMP signaling, primary screen, cell-based, TR-FRET, antagonist arm of biased-ligand search; actives 0.48% (n = 360,000); MC4R-expressing cells, MTII-stimulated cAMP, LANCE TR-FRET; inhibition, % at 6.5 µM; Melanocortin receptor 4 (Homo sapiens), P32245;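 active = inhibition above its plate's cutoff, the mean of tested wells on that plate plus 3 SD, cut at about 29% in these data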
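System – human MC4R-expressing U2OS cells · Also added – Melanotan II · Dosing – one concentration, 6.5 µM nominal · Timing – 30-min compound, 1-h challenge, 1-h detection, room temperature · Measured by – Eu-cAMP/anti-cAMP TR-FRET, emission 671 nm · Replicates – singlicate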
MC4R barr agon = MC4R agonists recruiting beta-arrestin, primary screen, cell-based, luminescence, agonist arm of biased-ligand search; Melanocortin receptor 4 (Homo sapiens), P32245; U2OS MC4R beta-arrestin complementation; percent of melanotan II response, DMSO zero; activation, % at 8.9 µM; actives 0.98% (n = 360,000);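 active = activation above a per-plate cutoff, the mean activation of sample wells on that plate plus 3 SD, cut at about 8% in these data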
NTR1 ag = agonists of human NTR1, primary screen, imaging, U2OS cells, beta-arrestin-GFP, high content; Neurotensin receptor type 1 (Homo sapiens), P30989; NTR1-U2OS beta-arrestin-GFP spot imaging, agonist mode; activation, % at 20 µM; actives 0.17% (n = 330,000);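 active = activation at or above 40% of the spot to cytoplasm intensity ratio, with at least 20 cells analyzed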
Target sequence (P30989 whole entry, looked up): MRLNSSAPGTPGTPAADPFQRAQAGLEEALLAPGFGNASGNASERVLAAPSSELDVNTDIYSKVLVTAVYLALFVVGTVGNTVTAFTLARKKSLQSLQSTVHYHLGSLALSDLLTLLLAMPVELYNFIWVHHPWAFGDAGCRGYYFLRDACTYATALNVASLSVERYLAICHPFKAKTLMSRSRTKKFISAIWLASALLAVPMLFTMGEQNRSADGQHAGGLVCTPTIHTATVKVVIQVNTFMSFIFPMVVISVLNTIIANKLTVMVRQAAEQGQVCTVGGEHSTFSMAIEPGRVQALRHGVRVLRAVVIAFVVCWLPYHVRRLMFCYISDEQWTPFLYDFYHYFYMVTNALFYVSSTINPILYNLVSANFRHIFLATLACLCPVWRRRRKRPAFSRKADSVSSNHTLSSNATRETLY
sPLA2-III inh = human group III sPLA2 inhibitors, primary screen, biochemical, QFRET, BODIPY PC-A2 liposome substrate; inhibition, % at 12.2 µM; QFRET BODIPY PC-A2 liposome hydrolysis, fluorescence; actives 0.56% (n = 370,000); Group 3 secretory phospholipase A2 (Homo sapiens), Q9NZ20;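 active = inhibition above mean plus 3 SD of compounds lying within the high and low control bounds, cut at about 19% in these data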
Exocytosis inh = LAMP-1 surface exposure blockers, TALL-104 cells – cell-based, flow cytometry, MLPCN library, primary screen | TALL-104 LAMP-1 surface exposure; cells stimulated with thapsigargin and PMA | inhibition, % at 10 µM | actives 0.66% (n = 360,000) | AID 651702, 2012;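 active = inhibition above about 55%, limit read from the data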
A1 inh = caspase 3/7 activation in MEF A1-2A-BIM cells, primary screen, A1 inhibitor project, cell-based, luminescence, HTS. Caspase-Glo 3/7 luminescence, 3 h; percent of clofoctol response, vehicle zero. caspase activation, % (concentration not given with the values). actives 0.066% (n = 330,000). AID 2462, 2010;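 active = over half of replicate activation scores above 10%, or exactly half above 10 with the replicate mean above 10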
NTR1 ag confirm = NTR1 agonists, single-dose retest, confirmation, imaging, U2OS cells, beta-arrestin-GFP, single concentration. shares compounds with NTR1 ag. NTR1-U2OS beta-arrestin-GFP translocation imaging. actives 38% (n = 480). activation, % at 20 µM;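 active = mean activation at 20 µM of at least 40%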
Numbers stand for hits. A selection: hits, their analogues and other compounds. The true share with any hit is near 2.5%.

Screening CCCCCC(=O)Nc1cccc(C2=NOC3(C2)C[C@H](C(N)=O)N(C(=O)COc2ccc(Cl)cc2)C3)c1 (stereo not given in full) returned MC4R antag cAMP inactive, MC4R barr agon inactive, NTR1 ag 41.6, sPLA2-III inh inactive, Exocytosis inh inactive, A1 inh inactive and NTR1 ag confirm inactive.
Screening CC1=NOC(=O)/C1=C\c1ccc(-c2ccc(Cl)cc2Cl)o1 returned MC4R antag cAMP inactive, MC4R barr agon inactive, NTR1 ag 80.0, sPLA2-III inh inactive, Exocytosis inh 96.2 and NTR1 ag confirm inactive.
For CC(C)(C)c1ccc(C(=O)NNC(=S)NC(=O)c2cccnc2)cc1 the results were MC4R antag cAMP inactive, MC4R barr agon inactive, NTR1 ag inactive, sPLA2-III inh inactive, Exocytosis inh inactive and A1 inh inactive.
Screening O=C(NCC1OCCc2ccccc21)c1ccc(NC(=O)c2ccccc2Cl)cc1 (stereo not given) returned MC4R antag cAMP inactive, MC4R barr agon inactive, NTR1 ag inactive, sPLA2-III inh inactive, Exocytosis inh inactive and A1 inh inactive.
`CCOC(=O)c1c(C)n(C)c2ccc(OCC(O)Cn3nc(C)c(Br)c3C)cc12` (stereo not given) gave MC4R antag cAMP inactive, MC4R barr agon inactive, NTR1 ag 41, sPLA2-III inh inactive, Exocytosis inh inactive, A1 inh inactive and NTR1 ag confirm inactive.
For CC(NCC(O)COCCC12CC3CC(CC(C3)C1)C2)c1ccccc1 (stereo not given) the results were MC4R antag cAMP inactive, MC4R barr agon inactive, NTR1 ag 46.3, sPLA2-III inh inactive, Exocytosis inh inactive, A1 inh inactive and NTR1 ag confirm 69.2.
Screening CC(C)S(=O)(=O)c1csc(NC(=O)Nc2cccc([N+](=O)[O-])c2)c1Cl returned MC4R antag cAMP inactive, MC4R barr agon inactive, NTR1 ag 50, sPLA2-III inh inactive, Exocytosis inh inactive, A1 inh inactive and NTR1 ag confirm inactive.
Screening CCCC(=O)N1CCC[C@]2(CC[C@H](CCC(=O)OCC)O2)C1 returned sPLA2-III inh inactive.
Screening CCOc1cc(/C=C2/C(=O)ON=C2C)ccc1OCc1ccccc1 returned NTR1 ag 48, sPLA2-III inh inactive, A1 inh inactive and NTR1 ag confirm 54.
`CCOc1ccc(C(C(=O)NCC2CCCO2)N(C(=O)c2snc(C(N)=O)c2N)c2ccc(F)cc2)cc1` (stereo not given) gave MC4R antag cAMP inactive, MC4R barr agon inactive, NTR1 ag 44.5, sPLA2-III inh inactive, Exocytosis inh inactive, A1 inh inactive and NTR1 ag confirm inactive.
Screening OC(CNCCc1ccc(Cl)cc1)COc1cc(Cl)ccc1Cl (stereo not given) returned MC4R antag cAMP inactive, MC4R barr agon 30, NTR1 ag 41, sPLA2-III inh inactive, Exocytosis inh inactive, A1 inh inactive and NTR1 ag confirm inactive.
For CCCc1ccc2c(C)cccc2n1 the results were sPLA2-III inh inactive.
For O=C(NNC(=S)NCc1ccco1)c1ccc(Cl)s1 the results were MC4R antag cAMP inactive, MC4R barr agon inactive, NTR1 ag inactive, sPLA2-III inh inactive, Exocytosis inh inactive and A1 inh inactive.
`CCOc1cc(/C=C2/C(=O)ON=C2C)ccc1OCc1ccc(F)cc1` gave MC4R antag cAMP inactive, MC4R barr agon inactive, NTR1 ag 57, sPLA2-III inh inactive, Exocytosis inh inactive, A1 inh inactive and NTR1 ag confirm 64.

Source: PubChem BioAssay
